According to ChEMBL document CHEMBL2311390, “Synthesis and preliminary evaluation of pharmacological properties of some piperazine derivatives of xanthone” (Bioorg Med Chem, 2013):

Columns and labels:
[1] = biological target: T1, Adrenergic receptor alpha-1 (Rattus norvegicus, UniProt P15823+P23944+P43140); assay: Displacement of [3H]-prazosin from alpha1-adrenergic receptor in rat cerebral cortex by liquid scintillation counting; type: tissue-based
T1 sequence (P15823 whole entry): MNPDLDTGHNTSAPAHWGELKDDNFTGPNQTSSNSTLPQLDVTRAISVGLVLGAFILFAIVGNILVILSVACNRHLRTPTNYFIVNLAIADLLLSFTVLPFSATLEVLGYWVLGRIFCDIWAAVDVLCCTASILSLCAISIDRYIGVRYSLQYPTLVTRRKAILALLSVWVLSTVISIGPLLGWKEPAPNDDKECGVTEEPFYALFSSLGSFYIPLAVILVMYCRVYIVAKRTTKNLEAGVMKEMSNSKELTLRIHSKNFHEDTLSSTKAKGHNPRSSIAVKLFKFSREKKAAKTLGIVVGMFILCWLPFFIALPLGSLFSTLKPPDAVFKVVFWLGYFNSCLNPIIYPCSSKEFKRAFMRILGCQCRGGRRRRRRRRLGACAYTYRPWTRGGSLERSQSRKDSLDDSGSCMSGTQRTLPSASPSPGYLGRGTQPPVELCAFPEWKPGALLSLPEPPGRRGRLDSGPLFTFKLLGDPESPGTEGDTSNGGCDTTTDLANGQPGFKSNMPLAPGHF
T1 sequence (P23944 whole entry): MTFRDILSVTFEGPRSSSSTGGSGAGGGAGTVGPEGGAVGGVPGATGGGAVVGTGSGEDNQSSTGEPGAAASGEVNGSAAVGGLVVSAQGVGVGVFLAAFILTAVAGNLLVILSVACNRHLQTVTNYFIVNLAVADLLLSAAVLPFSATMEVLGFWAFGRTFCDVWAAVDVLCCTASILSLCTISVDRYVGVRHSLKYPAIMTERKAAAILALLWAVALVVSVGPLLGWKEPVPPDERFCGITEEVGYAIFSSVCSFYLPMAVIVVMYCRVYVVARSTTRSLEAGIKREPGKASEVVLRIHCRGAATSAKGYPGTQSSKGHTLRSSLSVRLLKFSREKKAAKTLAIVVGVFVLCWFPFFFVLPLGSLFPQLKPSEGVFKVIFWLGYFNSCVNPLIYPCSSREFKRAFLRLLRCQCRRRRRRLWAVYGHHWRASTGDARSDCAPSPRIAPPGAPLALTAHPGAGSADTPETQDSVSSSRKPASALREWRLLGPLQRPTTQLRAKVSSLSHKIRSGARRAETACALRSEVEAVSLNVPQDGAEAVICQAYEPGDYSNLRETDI
T1 sequence (P43140 whole entry): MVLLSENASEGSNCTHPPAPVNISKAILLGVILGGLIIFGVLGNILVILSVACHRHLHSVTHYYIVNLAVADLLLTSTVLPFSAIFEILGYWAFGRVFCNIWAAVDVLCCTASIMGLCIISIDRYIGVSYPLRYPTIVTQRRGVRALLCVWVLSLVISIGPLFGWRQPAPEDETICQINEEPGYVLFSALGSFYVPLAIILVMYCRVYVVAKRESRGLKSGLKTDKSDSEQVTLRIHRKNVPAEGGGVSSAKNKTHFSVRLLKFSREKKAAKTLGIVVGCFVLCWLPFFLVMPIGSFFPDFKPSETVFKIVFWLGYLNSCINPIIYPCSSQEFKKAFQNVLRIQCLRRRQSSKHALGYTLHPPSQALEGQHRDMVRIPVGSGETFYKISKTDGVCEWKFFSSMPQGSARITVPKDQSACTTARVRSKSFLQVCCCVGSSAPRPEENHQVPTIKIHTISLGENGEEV
Outline: (§1)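 Rat cerebral cortex was homogenised in ice-cold 50 mM Tris-HCl pH 7.6 and spun at 20,000 g for 20 min at 0–4 °C, then washed once. Radioligands: [3H]prazosin 0.2 nM for α1, [3H]clonidine 2 nM for α2, [3H]CGP-12177 0.2 nM for β1. Test compounds were run at 7–8 concentrations from 10^-11 to 10^-4 M. Nonspecific binding was defined with phentolamine (α1), clonidine (α2) or propranolol (β1). Counting was by liquid scintillation, in duplicate. Ki was derived by Cheng–Prusoff from 2–3 experiments.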

[2] = biological target: T2, Adrenergic receptor alpha-2 (Rattus norvegicus, UniProt P22086+P19328+P22909); assay: Displacement of [3H]clonidine from alpha2-adrenergic receptor in rat cerebral cortex by liquid scintillation counting; type: tissue-based; outline: as §1
T2 sequence (P22086 whole entry): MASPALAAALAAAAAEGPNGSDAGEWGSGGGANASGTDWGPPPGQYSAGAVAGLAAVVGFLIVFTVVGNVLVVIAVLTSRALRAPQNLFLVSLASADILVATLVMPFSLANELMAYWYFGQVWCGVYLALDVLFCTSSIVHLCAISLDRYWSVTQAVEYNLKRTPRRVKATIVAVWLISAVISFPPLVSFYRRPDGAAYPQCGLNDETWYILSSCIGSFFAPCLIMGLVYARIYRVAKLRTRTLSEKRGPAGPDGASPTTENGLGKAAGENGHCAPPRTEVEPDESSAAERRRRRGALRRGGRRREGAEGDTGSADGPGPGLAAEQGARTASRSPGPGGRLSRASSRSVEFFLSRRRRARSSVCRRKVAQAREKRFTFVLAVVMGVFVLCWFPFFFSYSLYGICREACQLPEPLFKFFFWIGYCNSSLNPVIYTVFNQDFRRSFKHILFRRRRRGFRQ
T2 sequence (P19328 whole entry): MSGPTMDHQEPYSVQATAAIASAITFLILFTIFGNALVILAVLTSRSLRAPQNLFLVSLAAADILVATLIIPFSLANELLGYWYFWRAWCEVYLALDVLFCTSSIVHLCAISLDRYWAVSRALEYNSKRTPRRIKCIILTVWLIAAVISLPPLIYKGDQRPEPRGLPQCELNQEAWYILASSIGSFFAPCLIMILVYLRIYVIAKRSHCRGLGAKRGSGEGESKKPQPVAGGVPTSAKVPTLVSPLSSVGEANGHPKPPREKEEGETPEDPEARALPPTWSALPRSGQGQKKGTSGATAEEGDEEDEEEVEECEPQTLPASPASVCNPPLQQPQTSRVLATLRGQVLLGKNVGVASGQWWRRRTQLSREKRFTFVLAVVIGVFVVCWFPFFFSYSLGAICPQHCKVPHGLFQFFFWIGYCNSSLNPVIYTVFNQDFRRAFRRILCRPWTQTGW
T2 sequence (P22909 whole entry): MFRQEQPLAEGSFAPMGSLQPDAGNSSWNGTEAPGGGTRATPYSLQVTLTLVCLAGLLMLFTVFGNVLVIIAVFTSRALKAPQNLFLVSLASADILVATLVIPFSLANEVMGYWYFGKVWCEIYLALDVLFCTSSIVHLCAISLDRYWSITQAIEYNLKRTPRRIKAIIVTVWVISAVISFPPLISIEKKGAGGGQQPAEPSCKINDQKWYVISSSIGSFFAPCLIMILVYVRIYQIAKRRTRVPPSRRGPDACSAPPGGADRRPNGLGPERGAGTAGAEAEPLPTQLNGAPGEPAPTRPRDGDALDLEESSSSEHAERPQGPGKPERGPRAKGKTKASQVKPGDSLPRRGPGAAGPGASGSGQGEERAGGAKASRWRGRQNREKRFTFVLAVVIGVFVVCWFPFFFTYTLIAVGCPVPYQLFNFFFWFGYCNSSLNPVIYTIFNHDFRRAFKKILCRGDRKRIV

SMILES | Ki [1] [nM] | Ki [2] [nM]
COc1ccccc1N1CCN(CCCOc2cccc3c(=O)c4ccccc4oc23)CC1.Cl | 4 | 695
COc1ccccc1N1CCN(CC(COc2cccc3c(=O)c4ccccc4oc23)OC(C)=O)CC1.Cl (racemic) | 50 | 2100
COc1ccccc1N1CCN(CC(O)COc2cccc3c(=O)c4ccccc4oc23)CC1.Cl (racemic) | 18 | 4260

The remaining lines, values ahead:

Ki [1] [nM] | Ki [2] [nM] | SMILES
506 | 450 | Cl.Cl.Cl.O=c1c2ccc(Cl)cc2oc2c(OCC(O)CN3CCN(CCOc4ccccc4)CC3)cccc12 (racemic)
1100 | 3400 | Cl.Cl.Cl.O=c1c2ccc(Cl)cc2oc2c(OCC(O)CN3CCN(C/C=C/c4ccccc4)CC3)cccc12 (racemic)
614 | 7700 | Cl.Cl.Cl.O=c1c2ccc(Cl)cc2oc2c(OCC(O)CN3CCN(Cc4ccccc4)CC3)cccc12 (racemic)
677 | 634 | Cl.Cl.O=c1c2ccccc2oc2c(OCC(O)CN3CCN(C/C=C/c4ccccc4)CC3)cccc12 (racemic)
